# Assay results as given in PubChem BioAssay.
# Active and inactive are the calls of the source.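 How the source made its calls, unless noted: active means Her2 level under about 52% in both replicate screens, with viability over 70% of control (limit read from the data); inconclusive means Her2 under the limit in one screen only, or viability under 70%; inactive means Her2 level above the set limit.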
# Experiments:
# [1] = reducers of endogenous Her2 protein level, primary screen, SKBR3 breast tumor cells, AlphaScreen, ATP viability (AID 461); conditions: 18-24 h, measured here: SKBR3 viability, ATP luminescence, at 10 µM;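 on Her2 level: lower value means less Her2 protein in the cells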;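 on viability: percent of carrier control wells set as 100% viability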
# [2] = biological target: Receptor tyrosine-protein kinase erbB-2 (Homo sapiens) (UniProt P04626); assay: as above; conditions: 18-24 h, at 10 µM, stronger effect = lower value
# [3] = SK-BR-3 cell growth inhibitors, pilot screen, 24 h, human (AID 572;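 active means viability at or below 10% of carrier control in both of two separate runs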;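 further: compound exposure lasted between 18 and 24 h rather than exactly 24 h; 100% = carrier-treated control wells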); conditions: SK-BR-3 viability, CellTiter-Glo luminescence, at 10 µM, stronger effect = lower value
# [4] = HUVEC growth inhibition – cell-based, human, primary screen (AID 575;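 active means viability at or below 30% in both replicate assays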;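 further: 100% = median of untreated cell wells with 0.1% DMSO on each plate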); conditions: HUVEC proliferation, CellTiter-Glo luminescence, 72 h; at 10 µM; stronger effect = lower value
# Outline: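 Test system – primary HUVEC, no more than 12 passages · Dosing – one dose, 10 µM final, 0.1% DMSO · Times – 72 h treatment at 37 °C · Measured by – ATP-based CellTiter-Glo luminescent read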
# [5] = reversal of MRP1-mediated doxorubicin resistance, pilot screen, H69AR cells, doxorubicin co-treatment (AID 601;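 active means viability loss from added drug above about 55%, and viability with drug at most 40%, in both replicates, limit read from the data, passing the limit was not always enough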); conditions: CellTiter-Glo, 72 h, at 10 µM; for differential viability (reversal): stronger effect = higher value
# [6] = 384-well plate pilot, post-Golgi transport modulator project, inhibition of yeast transport mutant growth (AID 636; in the data active means inhibition above about 31%); conditions: absorbance 615 nm, about 18 h, stronger effect = higher value
# [7] = growth suppression of yeast trafficking mutant, preliminary HTS, modulators of trafficking downstream of Golgi apparatus project, 1536-format plate, OD 615 nm (AID 637; in the data active means inhibition above about 30%); conditions: yeast transport mutant growth, absorbance 615 nm, 18 h; stronger effect = higher value
# [8] = H69AR cells + 2 uM doxorubicin, measured here: viability with 2 uM doxorubicin, stronger effect = lower value
# [9] = H69AR cells, compound alone cytotoxicity
# Sequence of Receptor tyrosine-protein kinase erbB-2 (Homo sapiens) (P04626 whole entry, looked up): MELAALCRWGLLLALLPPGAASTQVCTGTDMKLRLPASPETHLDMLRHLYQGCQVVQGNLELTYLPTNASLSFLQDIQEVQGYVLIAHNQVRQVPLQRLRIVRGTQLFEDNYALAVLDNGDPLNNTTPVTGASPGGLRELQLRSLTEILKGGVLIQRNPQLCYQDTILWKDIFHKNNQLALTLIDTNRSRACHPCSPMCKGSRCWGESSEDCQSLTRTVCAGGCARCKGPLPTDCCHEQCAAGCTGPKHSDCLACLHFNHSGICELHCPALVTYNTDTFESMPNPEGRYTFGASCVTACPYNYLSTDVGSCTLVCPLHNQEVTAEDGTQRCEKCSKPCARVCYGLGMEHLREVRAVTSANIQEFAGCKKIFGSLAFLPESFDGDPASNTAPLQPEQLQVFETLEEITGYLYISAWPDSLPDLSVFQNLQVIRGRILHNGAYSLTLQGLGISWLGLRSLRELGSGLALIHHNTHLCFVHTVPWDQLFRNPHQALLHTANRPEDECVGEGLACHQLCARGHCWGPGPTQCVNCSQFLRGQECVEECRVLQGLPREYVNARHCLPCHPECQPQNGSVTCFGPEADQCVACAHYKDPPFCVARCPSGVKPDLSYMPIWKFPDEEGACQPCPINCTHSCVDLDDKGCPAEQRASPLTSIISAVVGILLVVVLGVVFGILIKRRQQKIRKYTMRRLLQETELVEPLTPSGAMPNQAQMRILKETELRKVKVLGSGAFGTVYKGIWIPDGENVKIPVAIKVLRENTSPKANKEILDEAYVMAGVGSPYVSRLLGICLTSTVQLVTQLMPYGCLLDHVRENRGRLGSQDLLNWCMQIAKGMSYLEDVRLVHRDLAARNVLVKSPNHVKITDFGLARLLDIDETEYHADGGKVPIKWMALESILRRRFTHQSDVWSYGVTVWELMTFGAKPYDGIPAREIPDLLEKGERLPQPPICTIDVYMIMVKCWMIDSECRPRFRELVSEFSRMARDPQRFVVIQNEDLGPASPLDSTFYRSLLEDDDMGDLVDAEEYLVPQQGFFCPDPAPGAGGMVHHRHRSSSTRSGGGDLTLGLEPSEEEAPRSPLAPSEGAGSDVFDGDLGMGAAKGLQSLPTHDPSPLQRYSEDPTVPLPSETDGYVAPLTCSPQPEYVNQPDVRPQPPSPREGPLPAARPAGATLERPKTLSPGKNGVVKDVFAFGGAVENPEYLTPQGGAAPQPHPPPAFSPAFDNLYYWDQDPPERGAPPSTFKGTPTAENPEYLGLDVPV
SMILES,viability [1] [%],Her2 level [2],viability [3],viability [4],differential viability (reversal) ([5]; H69AR cells + 2 uM doxorubicin),"viability [5, 8] [%]","viability [5, 9] [%]",inhibition [6],inhibition [7]
CCOC(=O)c1ccc(N2C(=O)CC(Sc3nnc(C)s3)C2=O)cc1 (centres undefined),103,100% (inactive),103% (inactive),102% (inactive),4.82% (inactive),46.2,51,-8.4% (inactive),-6.67% (inactive)
N#Cc1c(N)nc(SCc2ccncc2)c(C#N)c1-c1cccs1,98.5,71% (inactive),98.5% (inactive),79% (inactive),37.4% (inactive),14.9,52.3,-0.53% (inactive),7.74% (inactive)
O=C(NC1CCc2ccccc21)C1CCN(S(=O)(=O)c2ccc(-n3cnnn3)cc2)CC1 (centres undefined),74.5,85% (inactive),74.5% (inactive),96.4% (inactive),-8.48% (inactive),63.5,55,-2.63% (inactive),-0.36% (inactive)
N#CC1=C(N)n2c(s/c(=C\c3ccco3)c2=O)=C(C#N)C1c1ccco1 (centres undefined),100,31.5% (active),100% (inactive),78.6% (inactive),-10.7% (inactive),58,47.4,0.13% (inactive),-4.36% (inactive)
CCSc1nnc(NC(=O)c2ccccn2)s1,92,80.5% (inactive),92% (inactive),18.4% (active),-14% (inactive),34.8,20.8,4.03% (inactive),9.21% (inactive)
Cc1ccc(Cn2c(C)nc3c(c2=O)c2nc4ccccc4nc2n3Cc2ccco2)cc1,118,71.5% (inactive),118% (inactive),54.9% (inactive),-1.46% (inactive),50.5,49,1.32% (inactive),1.8% (inactive)
